hIAP act: human IAP activators, primary screen, biochemical, luminescence, uHTS; purified human IAP, CDP-Star luminescence, 30 min; hits give high values; 1 = vehicle-only enzyme, 0 = enzyme-free background; activation factor at 10 µM; 0.16% of 330,000 active; AID 2524, 2010;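 active = activation factor of the enzyme at least 2-fold when tested at 20 µM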
Target sequence (P09923 whole entry, looked up): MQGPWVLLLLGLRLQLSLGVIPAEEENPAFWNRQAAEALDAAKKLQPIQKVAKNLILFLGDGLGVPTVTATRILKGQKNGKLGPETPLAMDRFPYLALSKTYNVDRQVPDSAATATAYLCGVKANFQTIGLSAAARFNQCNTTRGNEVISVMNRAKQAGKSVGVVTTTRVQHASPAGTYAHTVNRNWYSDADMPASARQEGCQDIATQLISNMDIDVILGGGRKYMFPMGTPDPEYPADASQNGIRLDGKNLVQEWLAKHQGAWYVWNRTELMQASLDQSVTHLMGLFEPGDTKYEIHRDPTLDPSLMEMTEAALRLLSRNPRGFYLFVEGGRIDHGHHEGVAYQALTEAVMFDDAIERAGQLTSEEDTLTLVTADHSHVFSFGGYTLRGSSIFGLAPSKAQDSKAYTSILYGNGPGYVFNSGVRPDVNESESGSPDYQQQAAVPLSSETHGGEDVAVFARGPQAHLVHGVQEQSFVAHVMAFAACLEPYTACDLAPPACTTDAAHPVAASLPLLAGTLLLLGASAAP
mIAP activ: activators of mouse IAP, primary screen, biochemical, luminescence, uHTS | intestinal alkaline phosphatase [Mus musculus] | muIAP, CDP-Star luminescence, 30 min; hits give high values; 1 = vehicle-only enzyme signal, 0 = enzyme-free wells | activation factor at 10 µM | 0.24% of 330,000 active | AID 2805, 2010;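 active = activation factor of at least 2 at 20 µM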
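System: mouse IAP enzyme. Reagent: CDP-Star chemiluminescent phosphatase substrate. Benchmarks: DMSO wells, no-enzyme wells. Times: 30 min enzyme-substrate-compound incubation at room temperature. Detection: luminescence from enzymatic CDP-Star hydrolysis. Doses: test compounds delivered from DMSO solution.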
hIAP block: human IAP inhibitors, primary screen, biochemical, luminescence, uHTS; Intestinal-type alkaline phosphatase (Homo sapiens), P09923; purified IAP, CDP-Star luminescence, 30 min; inhibition, % at 10 µM; 0.12% of 330,000 active; AID 2544, 2010;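 active = inhibition reaching a set limit with compound at 10 µM in the primary screen, cut at about 35% in these data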;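 also: plate controls were DMSO wells with enzyme for no effect and no-enzyme buffer wells for full effect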
bIAP inhibitor: bovine intestinal alkaline phosphatase inhibitors, primary screen, selectivity assay for TNAP inhibitor project, biochemical, bovine IAP, CDP-star luminescence | inhibition, % at 20 µM | purified bovine IAP, 30 min | alkaline phosphatase, intestinal [Bos taurus] | AID 1019, 2008 | 190,000 tested, under 10 active;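 active = over 50% inhibition of intestinal alkaline phosphatase at 20 µM in the single-dose screen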
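test system = bovine IAP enzyme | medium = DEA buffer 100 mM, pH 9.8, with MgCl2 1.0 mM, ZnCl2 0.02 mM | detection = luminescence | dosing = single compound dose of 20 µM, 2% DMSO final | incubation = 30 min reaction at room temperature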
mIAP block: inhibitors of mouse IAP, primary screen, biochemical, luminescence, uHTS | inhibition, % at 10 µM | intestinal alkaline phosphatase [Mus musculus] | purified mouse IAP, CDP-Star luminescence, 30 min | AID 2806, 2010 | 0.2% of 330,000 active;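 active = inhibition of at least 40% at 10 µM in the primary screen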;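 also: plate controls were DMSO with enzyme for no effect and no enzyme wells for full effect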
bIAP activator: bovine intestinal alkaline phosphatase activators, primary screen, biochemical, bovine IAP, CDP-star luminescence; alkaline phosphatase, intestinal [Bos taurus]; purified bovine IAP, 30 min; hits give high values; fold of DMSO-control signal, blank-subtracted; activation factor at 20 µM; 0.17% of 200,000 active;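 active = activation factor of 2 or more at 20 µM, a signal rise over negative controls twice the positive control's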
hIAP act conf: human IAP activators, confirmation, biochemical, luminescence, single concentration, uHTS hits. shares compounds with hIAP act. purified IAP, CDP-Star luminescence, 30 min; hits give low values. activation (%Activity, negative = activation), % at 8.3 µM. 10% of 880 active. AID 434926, 2010;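 active = at least twofold enzyme activation in any of six single-dose repeats, which the averaged readout prints as negative percent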
* marks the source's active call; other numbers are inactive results; x = no result shown. Sampled rows, rich in hits. Any-hit rate of the full collection: about 0.77%.

SMILES	hIAP act	mIAP activ	hIAP block	bIAP inhibitor	mIAP block	bIAP activator	hIAP act conf
O=C(O)Cn1c(=O)c2c3c(sc2n(Cc2ccccc2F)c1=O)CCCC3	1	1	-1	x	-2	x	x
COc1ccc(CNC(=O)CN(C(=O)c2snc(C(N)=O)c2N)c2ccccc2F)cc1	1	1	0	x	-1	x	x
Cn1c(/C(C#N)=C(\O)c2cc(Cl)sc2Cl)nc2ccccc21	0.79	0.94	21	x	6	x	x
O=C1/C(=C\c2ccc(O)cc2)SC(=S)N1c1cccnc1	0.75	0.81	25	26	19	0.7	x
CC(C)CNC(=O)C1CCN(S(=O)(=O)c2ccc3c(c2)OCCO3)CC1	0.92	1	8	x	-1	x	x
COc1ccccc1/C=c1\sc2nc(-c3ccccc3OC)nn2c1=O	0.86	0.89	14	27	11	0.7	x
O=C(CSc1nc2c(c(=O)n1-c1ccccc1)SCC2)N1CCN(c2ccccc2)CC1	0.92	1	8	2	-2	1	x
CC(=O)Nc1ccc(NC(=O)c2c(C)c(-c3ccccc3)nc3ccccc23)cc1	1.1	1	-8	x	0	x	x
CCCOc1ccc(C(=O)NNC(=S)NC(C)=O)cc1	2.2*	0.9	-118	-68	10	1.7	-13
Cc1ccc(C(=O)N(NC2=NS(=O)(=O)c3ccccc32)S(=O)(=O)c2ccc(C)cc2)cc1	2.4*	1	-137	2	-2	1	-27
COc1ccc(CNC(=O)c2csc(Cc3ccccc3)n2)cc1	2*	0.9	-105	9	10	0.9	9
COc1ccc(O)c(/C=N/NC(=S)NCCc2ccccc2)c1	2.1*	0.91	-107	x	9	x	-91*
COc1ccc(CCNC(=O)c2cc(-c3ccccc3)c(N3CCOCC3)s2)c(OC)c1OC	1.6	1.3	-57	x	-30	x	x
Cc1ccc(O)c(N/C=C/C(=O)c2ccc(F)cc2)c1	2.8*	0.94	-185	x	6	x	-120*
c1ccc(-n2ncc3c2ncn2cnnc32)cc1	0.17	1	82*	x	-4	0.4	-18
Cc1cccc(C(=O)OCN2C(=O)c3ccccc3C2=O)c1[N+](=O)[O-]	0.58	0.97	42*	x	3	x	10
Cc1cc(C(=O)NNC(=O)CCCCC(=O)NNC(=O)c2cc(C)[nH]n2)n[nH]1	3.5*	0.73	-254	20	27	0.8	-79
COC(=O)[C@@]12OC[C@]34[C@H]([C@@H](O)[C@@H]1O)[C@@]1(C)C(=O)C(O[C@@H]5OC(CO)[C@@H](O)[C@@H](O)[C@@H]5O)=C[C@@H](C)[C@@H]1C[C@H]3OC(=O)[C@H](OC(=O)/C=C(\C)C(C)(C)OC(C)=O)[C@@H]24 (some centres not stated)	1.1	0.87	-6	x	13	x	x
Cc1occc1C(=O)NNC(=S)Nc1cccc([N+](=O)[O-])c1	2.1*	0.91	-111	-23	9	1.2	-7
CCn1c(C)nc2cc(C(=O)N/N=C/c3cccc(O)c3O)ccc21	2.6*	0.91	-160	-74	9	1.7	-43*
Cc1ccc2c(c1)C(c1ccccc1)N(C(=O)c1c(F)cccc1Cl)CC(=O)N2 (configuration not stated)	1.2	1	-22	x	-2	x	x
O=c1ccc2c(-c3ccccc3)c3ccc(O)cc3oc-2c1	0.86	0.81	14	x	19	x	x
COc1ccc(C(=O)OCCCc2cc3ccccc3c(=O)o2)cc1	1	1	-4	x	-2	x	x
CCOP(=O)(OCC)C(NC(=O)Nc1ccc(Cl)cc1)C(N)=O (configuration not stated)	1	0.95	-2	13	5	0.9	x
CC(NC(=S)NC1CCC(C(C)(C)C)CC1)c1ccccc1 (configuration not stated)	2*	4.5*	-101	x	-348	x	-111*
SMILES	hIAP act	mIAP activ	hIAP block	bIAP inhibitor	mIAP block	bIAP activator	hIAP act conf
COc1ccc2nc(N3CCC(O)CC3)c(C#N)cc2c1	0.65	1	35*	-44	-4	1.4	20
O=C(CC(c1ccccc1)c1ccccc1)Nc1ncn[nH]1	2.5*	1.4	-146	-231	-40	3.3*	-7
O=C(N/N=C/c1ccc2cccnc2c1)c1nc2ccccc2c(=O)[nH]1	2.7*	0.91	-167	x	9	x	-193*
Cc1c(CCOC(=O)CC23CC4CC(CC(C)(C4)C2)C3)sc[n+]1CC(=O)c1ccccc1	0.98	0.62	2	43	38	0.6	x
CC(NC(=S)NC1CCCCC1)c1ccc(C(C)(C)C)cc1 (configuration not stated)	2.3*	5.3*	-133	x	-431	x	-20
CC(C)(C)OC(=O)NCCCC[C@H](NC(=O)c1nc[nH]c1C(=O)NCc1ccccc1)C(=O)OC(C)(C)C	1.5	1.3	-50	-17	-34	1.2	x
Cn1nccc1C(=O)N1CCN(c2ccccc2F)CC1	0.54	1	46*	x	-2	x	6
CCCCn1c(N)c(N(CC(C)C)C(=O)CSc2n[nH]c(-c3ccc(C)cc3)n2)c(=O)[nH]c1=O	1	0.96	0	x	4	x	x
CC1CCN(CCCNC(=O)c2ccc3c(Cl)c4c(nc3c2)CCCC4)CC1	0.95	0.82	5	x	18	x	x
Cc1ccc(NC(=S)NNC(=O)c2ccccc2O)c(C)c1	2.3*	0.85	-125	-52	15	1.5	-35
COC(=O)Nc1ccc2c(c1)N(C(=O)CCN(C)C)c1ccccc1CC2	0.88	0.97	12	x	3	x	x
COC1=CC(=Cc2c(N)n3nc(CC(=O)N4CCOCC4)sc3nc2=O)C=C(OC)C1=O	0.58	0.85	42*	x	15	x	-39
Oc1ccc(-c2csc(-c3cccnc3)n2)cc1O	0.59	0.75	41*	x	25	x	6
Cc1cc(C)cc(-n2ncc3c2CCCC3NC(=O)CCN2CCCC2=O)c1 (configuration not stated)	0.92	1.1	8	x	-10	x	x
Cc1ccc(CN(C)c2ccc(S(=O)(=O)N3CCCC3)cn2)cc1	0.64	1	36*	x	-1	x	-34
CCOC(=O)C1=C(COC(=O)/C=C/c2ccc(O)c(OC)c2)NC(=O)NC1C (configuration not stated)	1.1	0.99	-12	x	1	x	x
O=c1cc(-c2ccccc2)oc2cc(O)c(O)c(O)c12	1.2	0.95	-22	x	5	x	x
Clc1ccc(-c2nc(-c3ccccn3)no2)cc1Cl	2.1*	0.97	-110	10	3	0.9	3
CCn1c(SCC(=O)Nc2ccc(N3CCOCC3)cc2)nnc1C1CC1	0.99	0.89	1	x	12	x	x

Screening data deposited in PubChem BioAssay by Sanford-Burnham Center for Chemical Genomics.
